Test results as given in ChEMBL document CHEMBL1127568, “A new series of PDGF receptor tyrosine kinase inhibitors: 3-substituted quinoline derivatives” (J Med Chem, 1994).

Key:
[1] = target: Epidermal growth factor receptor (Homo sapiens, UniProt P00533); assay: Concentration required to inhibit phosphorylation of isolated human epidermal growth factor tyrosine kinase receptor by 50%
[2] = target: T1, Platelet-derived growth factor receptor (Homo sapiens, UniProt P09619+P16234); assay: Inhibition of isolated human PDGF receptor phosphorylation; assay type: protein-complex assay
[3] = target: T1, Platelet-derived growth factor receptor; assay: Inhibition of human PDGF receptor phosphorylation; 0.008-0.07; assay type: protein-complex assay
[4] = target: T1, Platelet-derived growth factor receptor; assay: Inhibition of human PDGF receptor phosphorylation; 0.02-0.04; assay type: protein-complex assay
Method in brief: (§1)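 PDGF receptor from NIH 3T3 cell lysates (cells made quiescent 24 h in 0.5% calf serum), stimulated with 10 ng/mL PDGF for 30 min at 4 °C and immunoprecipitated on Protein A beads. Each compound ran in at least two dose-response assays.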

[5] = target: T1, Platelet-derived growth factor receptor; assay: Inhibition of human PDGF receptor phosphorylation; 0.01-0.02; assay type: protein-complex assay
[6] = target: cAMP-dependent protein kinase (PKA) (Homo sapiens, UniProt P22694+P17612+P22612); assay: Test for the inhibition of protein kinase A; assay type: protein assay
[7] = target: T1, Platelet-derived growth factor receptor; assay: Inhibition of human PDGF receptor phosphorylation; 20-30; assay type: protein-complex assay
[8] = target: T1, Platelet-derived growth factor receptor; assay: Inhibition of human PDGF receptor phosphorylation; 1-2; assay type: protein-complex assay; method in brief: as §1
[9] = target: T1, Platelet-derived growth factor receptor; assay: Inhibition of human PDGF receptor phosphorylation; 0.1-0.5; assay type: protein-complex assay; method in brief: as §1
[10] = target: T1, Platelet-derived growth factor receptor; assay: Inhibition of human PDGF receptor phosphorylation; 0.3-0.5; assay type: protein-complex assay; method in brief: as §1
[11] = target: T1, Platelet-derived growth factor receptor; assay: Inhibition of human PDGF receptor phosphorylation; 0.2-0.8; assay type: protein-complex assay
Method in brief: (§2)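 Receptor from quiescent NIH 3T3 cell lysates (24 h in 0.5% calf serum before lysis), stimulated with 10 ng/mL PDGF for 30 min at 4 °C, then immunoprecipitated with anti-PDGF receptor antibody on Protein A beads. Compound pre-incubated 10 min at 4 °C in 50 mM Tris, 10 mM MnCl2, pH 7.5. At least two dose-response assays per compound.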

[12] = target: T1, Platelet-derived growth factor receptor; assay: Inhibition of human PDGF receptor phosphorylation; 0.7-5; assay type: protein-complex assay; method in brief: as §1
[13] = target: T1, Platelet-derived growth factor receptor; assay: Inhibition of human PDGF receptor phosphorylation; 0.2-0.4; assay type: protein-complex assay; method in brief: as §1
[14] = target: T1, Platelet-derived growth factor receptor; assay: Inhibition of human PDGF receptor phosphorylation; 0.1-0.4; assay type: protein-complex assay; method in brief: as §1
[15] = target: T1, Platelet-derived growth factor receptor; assay: Inhibition of human PDGF receptor phosphorylation; 0.04-0.07; assay type: protein-complex assay; method in brief: as §2
[16] = target: T1, Platelet-derived growth factor receptor; assay: Inhibition of human PDGF receptor phosphorylation; 0.015-0.03; assay type: protein-complex assay; method in brief: as §1
[17] = target: T1, Platelet-derived growth factor receptor; assay: Inhibition of human PDGF receptor phosphorylation; 0.5-3; assay type: protein-complex assay
[18] = target: T1, Platelet-derived growth factor receptor; assay: Inhibition of human PDGF receptor phosphorylation; 0.02-0.05; assay type: protein-complex assay; method in brief: as §1
[19] = target: T1, Platelet-derived growth factor receptor; assay: Inhibition of human PDGF receptor phosphorylation; 0.1-0.2; assay type: protein-complex assay; method in brief: as §1
[20] = target: T1, Platelet-derived growth factor receptor; assay: Inhibition of human PDGF receptor phosphorylation; 0.15-0.5; assay type: protein-complex assay; method in brief: as §1
[21] = target: T1, Platelet-derived growth factor receptor; assay: Inhibition of human PDGF receptor phosphorylation; 0.5-2; assay type: protein-complex assay
[22] = target: T1, Platelet-derived growth factor receptor; assay: Inhibition of human PDGF receptor phosphorylation; 0.09-0.2; assay type: protein-complex assay; method in brief: as §1
[23] = target: T1, Platelet-derived growth factor receptor; assay: Inhibition of human PDGF receptor phosphorylation; 0.003-0.005; assay type: protein-complex assay
[24] = target: T1, Platelet-derived growth factor receptor; assay: Inhibition of human PDGF receptor phosphorylation; 1-7; assay type: protein-complex assay
[25] = target: T1, Platelet-derived growth factor receptor; assay: Inhibition of human PDGF receptor phosphorylation; 2-4; assay type: protein-complex assay
[26] = target: T1, Platelet-derived growth factor receptor; assay: Inhibition of human PDGF receptor phosphorylation; 0.002-0.06; assay type: protein-complex assay; method in brief: as §1
[27] = target: T1, Platelet-derived growth factor receptor; assay: Inhibition of human PDGF receptor phosphorylation; 0.035-0.06; assay type: protein-complex assay; method in brief: as §1
[28] = target: T1, Platelet-derived growth factor receptor; assay: Inhibition of human PDGF receptor phosphorylation; 0.2-0.6; assay type: protein-complex assay; method in brief: as §1
[29] = target: T1, Platelet-derived growth factor receptor; assay: Inhibition of human PDGF receptor phosphorylation; 0.07-0.15; assay type: protein-complex assay
[30] = target: T1, Platelet-derived growth factor receptor; assay: Inhibition of human PDGF receptor phosphorylation; 0.007-0.03; assay type: protein-complex assay
[31] = target: T1, Platelet-derived growth factor receptor; assay: Inhibition of human PDGF receptor phosphorylation; 0.001-0.015; assay type: protein-complex assay
[32] = target: T1, Platelet-derived growth factor receptor; assay: Inhibition of human PDGF receptor phosphorylation; 0.001-0.005; assay type: protein-complex assay; method in brief: as §1

Chain of Epidermal growth factor receptor (P00533 whole entry): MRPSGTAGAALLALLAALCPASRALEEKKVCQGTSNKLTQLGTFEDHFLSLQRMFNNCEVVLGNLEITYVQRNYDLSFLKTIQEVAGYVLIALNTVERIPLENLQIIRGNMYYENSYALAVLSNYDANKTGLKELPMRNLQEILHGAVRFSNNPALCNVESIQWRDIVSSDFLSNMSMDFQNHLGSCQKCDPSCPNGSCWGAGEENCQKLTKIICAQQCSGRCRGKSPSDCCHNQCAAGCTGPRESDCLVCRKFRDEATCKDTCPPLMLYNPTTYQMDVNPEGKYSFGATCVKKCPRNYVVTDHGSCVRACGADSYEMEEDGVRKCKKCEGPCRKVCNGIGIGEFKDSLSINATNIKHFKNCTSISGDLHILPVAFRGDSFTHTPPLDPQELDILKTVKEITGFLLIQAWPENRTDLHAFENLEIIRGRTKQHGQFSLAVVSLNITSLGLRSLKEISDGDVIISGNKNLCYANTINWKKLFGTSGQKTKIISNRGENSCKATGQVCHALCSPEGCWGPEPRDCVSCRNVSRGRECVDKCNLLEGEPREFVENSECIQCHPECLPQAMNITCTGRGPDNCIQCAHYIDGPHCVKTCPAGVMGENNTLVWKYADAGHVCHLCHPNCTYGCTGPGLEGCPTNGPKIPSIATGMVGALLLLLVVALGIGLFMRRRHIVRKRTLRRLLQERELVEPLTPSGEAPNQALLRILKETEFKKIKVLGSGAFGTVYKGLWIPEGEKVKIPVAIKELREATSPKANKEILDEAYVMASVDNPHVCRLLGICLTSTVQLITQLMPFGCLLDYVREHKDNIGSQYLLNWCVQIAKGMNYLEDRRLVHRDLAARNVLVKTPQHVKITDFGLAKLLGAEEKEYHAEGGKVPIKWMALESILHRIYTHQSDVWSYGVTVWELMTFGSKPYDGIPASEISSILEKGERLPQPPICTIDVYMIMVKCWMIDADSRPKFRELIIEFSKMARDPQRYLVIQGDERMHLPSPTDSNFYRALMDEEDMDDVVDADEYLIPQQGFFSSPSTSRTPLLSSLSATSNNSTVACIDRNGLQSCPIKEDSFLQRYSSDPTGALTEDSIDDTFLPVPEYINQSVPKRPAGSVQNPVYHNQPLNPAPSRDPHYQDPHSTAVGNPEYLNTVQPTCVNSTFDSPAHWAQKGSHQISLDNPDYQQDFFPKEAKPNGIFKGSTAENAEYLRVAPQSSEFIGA

COc1cc2cc(-c3ccc(-c4ccccc4)cc3)cnc2cc1OC
IC50 [1]: > 20 µM
IC50 [2]: > 50 µM

COc1cc2cc(-c3ccc(N(C)C)cc3)cnc2cc1OC
IC50 [1]: > 20 µM
IC50 [2]: 10 µM

COc1ccc(-c2cnc3cc(OC)c(OC)cc3c2)cn1
IC50 [3]: 0.07 µM
IC50 [1]: > 20 µM

COc1cc2cc(C3=CCCC3)cnc2cc1OC
IC50 [4]: 0.04 µM
IC50 [1]: > 20 µM

COc1cc2cc(-c3ccsc3)cnc2cc1OC
IC50 [1]: > 20 µM
IC50 [5]: 0.02 µM
IC50 [6]: > 200 µM

COc1cc2cccnc2cc1OC
IC50 [7]: 30 µM
IC50 [1]: > 20 µM

Clc1cc2cc(-c3ccsc3)cnc2cc1Cl
IC50 [8]: 2 µM
IC50 [1]: > 20 µM

COc1cc2cc(C3CCCC3)cnc2cc1OC
IC50 [1]: > 20 µM
IC50 [9]: 0.5 µM

COc1cc2cc(CCC3CCCCC3)cnc2cc1OC
IC50 [10]: 0.5 µM
IC50 [1]: > 20 µM

COc1ccc(CCc2cnc3cc(OC)c(OC)cc3c2)cc1
IC50 [1]: > 20 µM
IC50 [11]: 0.8 µM

COc1cc2cc(-c3ccc(C(=O)O)cc3)cnc2cc1OC
IC50 [12]: 5 µM

COc1cc2cc(-c3cc(F)c(OC)c(F)c3)cnc2cc1OC
IC50 [13]: 0.4 µM
IC50 [1]: > 20 µM

COc1ccc(-c2cnc3cc(OC)c(OC)cc3c2)cc1C
IC50 [1]: > 20 µM
IC50 [14]: 0.4 µM

COc1cc2cc(OCc3ccccc3)cnc2cc1OC
IC50 [15]: 0.07 µM
IC50 [1]: > 20 µM

COc1cc2cc(-c3ccc(=O)[nH]c3)cnc2cc1OC
IC50 [16]: 0.03 µM
IC50 [1]: > 20 µM

COc1ccc(/C=C(\C#N)c2cccnc2)cc1OC
IC50 [17]: 3 µM
IC50 [1]: 0.7 µM

COc1cc2cc(C#Cc3ccccc3)cnc2cc1OC
IC50 [1]: > 20 µM
IC50 [18]: 0.05 µM

CCOC(=O)c1ccc(-c2cnc3cc(OC)c(OC)cc3c2)cc1
IC50 [19]: 0.2 µM

COc1cc2cc(-c3ccc(OC)c([N+](=O)[O-])c3)cnc2cc1OC
IC50 [20]: 0.5 µM
IC50 [1]: > 20 µM

COc1cc2cc(-c3ccc(C)cc3)cnc2cc1OC
IC50 [1]: > 20 µM
IC50 [21]: 2 µM

COc1cc2cc(-c3ccc(F)c(F)c3)cnc2cc1OC
IC50 [1]: > 20 µM
IC50 [22]: 0.2 µM

COc1ccc(-c2cnc3cc(OC)c(OC)cc3c2)cc1F
IC50 [1]: > 20 µM
IC50 [23]: 0.005 µM

COc1cc2cc(-c3ccc(Cl)c(Cl)c3)cnc2cc1OC
IC50 [24]: 7 µM
IC50 [1]: > 20 µM

COc1ccc(-c2cnc3cc(OC)c(OC)cc3c2)c(OC)c1
IC50 [1]: > 20 µM
IC50 [2]: > 50 µM

Fc1cc2cc(-c3ccsc3)cnc2cc1F
IC50 [25]: 4 µM

COc1ccc2cc(-c3ccsc3)cnc2c1
IC50 [1]: > 20 µM
IC50 [26]: 0.06 µM

COc1cc2cc(-c3ccc(F)cc3)cnc2cc1OC
IC50 [1]: > 20 µM
IC50 [27]: 0.06 µM

c1cc(-c2cnc3cc4c(cc3c2)OCO4)cs1
IC50 [1]: > 20 µM
IC50 [28]: 0.6 µM

COc1cc2cc(-c3ccc([N+](=O)[O-])cc3)cnc2cc1OC
IC50 [1]: > 20 µM
IC50 [29]: 0.15 µM

COc1cc2cc(-c3ccc(Cl)s3)cnc2cc1OC
IC50 [30]: 0.03 µM
IC50 [1]: > 20 µM

COc1ccc(-c2cnc3cc(OC)c(OC)cc3c2)cc1
IC50 [31]: 0.015 µM
IC50 [1]: > 20 µM
IC50 [6]: > 200 µM

COc1cc2cc(/C=C/c3ccccc3)cnc2cc1OC
IC50 [32]: 0.005 µM
IC50 [1]: > 20 µM
